Data: ChEMBL document CHEMBL3875170, “2-Methyl-4/5-nitroimidazole derivatives potentiated against sexually transmitted Trichomonas: Design, synthesis, biology and 3D-QSAR study” (Eur J Med Chem, 2016)
Values after ≈ are worked out from the molar mass of the structure shown.

Assays:
[1] = Cytotoxicity against human HeLa cells after 24 hrs by MTT assay; type: toxicity, cell-based
Summary of the method: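 HeLa cells seeded at 2 × 10⁴ per well in DMEM with 10% FCS, in triplicate, and held 24 h at 37 °C in 5% CO₂. Exposed to compound dilutions for 24 h; controls received 0.05% DMSO. MTT in PBS pH 7.4 added, formazan dissolved in DMSO, OD540 read. IC50 taken as the concentration killing 50% of cells.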

Trichomonas vaginalis [2] = assay: Antiparasitic activity against metronidazole sensitive Trichomonas vaginalis ATCC 33592 after 48 hrs by trypan blue exclusion assay; type: functional; conditions: ATCC 33592, 48 h
[3] = Selectivity index, ratio of IC50 for human HeLa cells to MIC for metronidazole sensitive Trichomonas vaginalis ATCC 33592; type: toxicity, cell-based; conditions: read-out: Selectivity Index
Summary of the method: (§1)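 SI is HeLa IC50 divided by parasite MIC. HeLa cells seeded at 2 × 10⁴/well in triplicate in DMEM with 10% FCS, 24 h at 37 °C in 5% CO2. Medium then replaced with compound dilutions (0.05% DMSO controls) for 24 h. Viability by MTT read at OD540; IC50 is the concentration killing 50% of cells. MIC from 48 h trypan blue parasite killing in TYM.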

[4] = Selectivity index, ratio of IC50 for human HeLa cells to MIC for metronidazole resistant Trichomonas vaginalis ATCC 50143; type: toxicity, cell-based; conditions: read-out: Selectivity Index; summary of the method: as §1
Trichomonas vaginalis [5] = assay: Antiparasitic activity against metronidazole resistant Trichomonas vaginalis ATCC 50143 after 48 hrs by trypan blue exclusion assay; type: functional; conditions: ATCC 50143, 48 h
Summary of the method: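 T. vaginalis trophozoites ([…]), log phase, grown in TYM with 10% FCS, vitamin mix and penicillin/streptomycin at 37 °C. Test agents from DMSO stocks serially diluted in TYM; DMSO/TYM vehicle controls. Anaerobic incubation at 37 °C with microscopic viability checks from 3 to 48 h by trypan blue exclusion. MIC is the lowest concentration killing all cells by 48 h. Repeated three times.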

Trichomonas vaginalis [6] = assay: Potency index, ratio of metronidazole MIC to compound MIC for metronidazole resistant Trichomonas vaginalis ATCC 50143; type: functional

Compound | IC50 at 24 h [1] [mM] | MIC (Trichomonas vaginalis [2]) [µM] | selectivity ratio [3] | selectivity ratio [4] | MIC (Trichomonas vaginalis [5]) [µM] | Ratio (Trichomonas vaginalis [6])
CCCCN1CCN(C(=S)SCC(O)Cn2cc([N+](=O)[O-])nc2C)CC1 (racemic) | 4.33 | 125 (≈ 50.1 µg/mL) | 34 |  |  | 
Cc1nc([N+](=O)[O-])cn1CC(O)CSC(=S)N1CCCC(C)C1 (racemic) | 2.7 | 34.9 (≈ 12.5 µg/mL) | 105 | 2 | 1400 (≈ 501 µg/mL) | 
Cc1ncc([N+](=O)[O-])n1CC(O)CN1CCC(C)CC1 (racemic) | > 5 | 44.3 (≈ 12.5 µg/mL) | > 113 | > 28 | 177 (≈ 50.1 µg/mL) | <=12.7
Cc1ncc([N+](=O)[O-])n1CC(O)CSC(=S)N1CCCCC1 (racemic) | 1.4 | 72.7 (≈ 25 µg/mL) | 19 | 9 | 145 (≈ 50.1 µg/mL) | 2.5 - 12.6
Cc1ncc([N+](=O)[O-])n1CC(O)CN1CCN(c2ccccc2F)CC1 (racemic) | > 5 | 43 (≈ 15.6 µg/mL) | > 116 | > 14 | 344 (≈ 125 µg/mL) | <=12.7
Cc1nc([N+](=O)[O-])cn1CC(O)CSC(=S)N1CCN(C(=O)OC(C)(C)C)CC1 (racemic) | > 5 | 28.1 (≈ 12.5 µg/mL) | > 178 | > 9 | 562 (≈ 250 µg/mL) | 
CCN(CC)C(=S)SCC(O)Cn1c([N+](=O)[O-])cnc1C (racemic) | 2.46 | 37.6 (≈ 12.5 µg/mL) | 65 | 32 | 75.3 (≈ 25 µg/mL) | <=12.7
CCOC(=O)N1CCN(C(=S)SCC(O)Cn2cc([N+](=O)[O-])nc2C)CC1 (racemic) | 2.36 | 120 (≈ 50.1 µg/mL) | 19 | 4 | 600 (≈ 250 µg/mL) | 
CCN1CCN(C(=S)SCC(O)Cn2cc([N+](=O)[O-])nc2C)CC1 (racemic) | > 5 | 134 (≈ 50.1 µg/mL) | > 37 | > 3 | 1340 (≈ 501 µg/mL) | 
CCN1CCN(C(=S)SCC(O)Cn2c([N+](=O)[O-])cnc2C)CC1 (racemic) | > 5 | 20.9 (≈ 7.82 µg/mL) | > 250 | > 60 | 83.8 (≈ 31.3 µg/mL) | <=12.7
Cc1ncc([N+](=O)[O-])n1CC(O)CN1CCCC(C)C1 (racemic) | > 5 | 22.2 (≈ 6.26 µg/mL) | > 227 | > 56 | 88.7 (≈ 25 µg/mL) | <=12.7
COc1ccccc1N1CCN(C(=S)SCC(O)Cn2cc([N+](=O)[O-])nc2C)CC1 (racemic) | > 5 | 222 (≈ 100 µg/mL) | > 22 | > 4 | 1110 (≈ 501 µg/mL) | 
Cc1ncc([N+](=O)[O-])n1CC(O)CSC(=S)N1CCCC1 (racemic) | 1.34 | 37.9 (≈ 12.5 µg/mL) | 35 | 9 | 152 (≈ 50.1 µg/mL) | 2.5 - 12.6
COc1ccccc1N1CCN(C(=S)SCC(O)Cn2c([N+](=O)[O-])cnc2C)CC1 (racemic) | > 5 | 27.7 (≈ 12.5 µg/mL) | > 185 | > 90 | 55.4 (≈ 25 µg/mL) | <=12.7
Cc1ncc([N+](=O)[O-])n1CC(O)CN1CCN(c2ccco2)CC1 (racemic) | 3.52 | 21.5 (≈ 7.21 µg/mL) | 163 | 20 | 172 (≈ 57.7 µg/mL) | <=12.7
Cc1ncc([N+](=O)[O-])n1CC(O)CSC(=S)N(C)C (racemic) | > 5 | 20.6 (≈ 6.26 µg/mL) | > 243 | > 61 | 82.2 (≈ 25 µg/mL) | <=12.7
Cc1ncc([N+](=O)[O-])n1CC(O)Cn1cncn1 (racemic) | 4.97 | 31 (≈ 7.82 µg/mL) | 160 | 50 | 99.2 (≈ 25 µg/mL) | <=12.7
Cc1ncc([N+](=O)[O-])n1CC(O)Cn1nnc2ccccc21 (racemic) | 4.24 | 25.9 (≈ 7.82 µg/mL) | 169 | 103 | 41.4 (≈ 12.5 µg/mL) | <=12.7
Cc1ncc([N+](=O)[O-])n1CC(O)CN1CCCCCC1 (racemic) | > 5 | 22.2 (≈ 6.26 µg/mL) | > 227 | > 113 | 44.3 (≈ 12.5 µg/mL) | <=12.7

Compound | IC50 at 24 h [1] [mM] | MIC (Trichomonas vaginalis [2]) [µM] | selectivity ratio [3] | selectivity ratio [4] | MIC (Trichomonas vaginalis [5]) [µM] | Ratio (Trichomonas vaginalis [6])
COc1ccccc1N1CCN(CC(O)Cn2c([N+](=O)[O-])cnc2C)CC1 (racemic) | 4.39 | 33.3 (≈ 12.5 µg/mL) | 131 | 33 | 133 (≈ 50.1 µg/mL) | <=12.7
Cc1nc([N+](=O)[O-])cn1CC(O)CSC(=S)N1CCN(c2cccc(Cl)c2)CC1 (racemic) | 1.74 | 54.9 (≈ 25.1 µg/mL) | 31 | 3 | 549 (≈ 251 µg/mL) | 
CCN1CCN(CC(O)Cn2cc([N+](=O)[O-])nc2C)CC1 (racemic) | > 5 | 337 (≈ 100 µg/mL) | > 14 |  |  | 
Cc1ncc([N+](=O)[O-])n1CC(O)CN1CCCC1 (racemic) | > 5 | 49.2 (≈ 12.5 µg/mL) | > 102 | > 25 | 197 (≈ 50.1 µg/mL) | <=12.7
Cc1ncc([N+](=O)[O-])n1CC(O)CN1CCN(c2cccc(Cl)c2)CC1 (racemic) | 1.44 | 132 (≈ 50.1 µg/mL) | 10 | 4 | 330 (≈ 125 µg/mL) | <=12.7
Cc1ncc([N+](=O)[O-])n1CC(O)CN1CCCCC1C (racemic) | > 5 | 55.4 (≈ 15.6 µg/mL) | > 90 | > 11 | 443 (≈ 125 µg/mL) | 
Cc1nc([N+](=O)[O-])cn1CC(O)CN1CCN(c2ccccn2)CC1 (racemic) | > 5 | 144 (≈ 50.1 µg/mL) | > 34 | > 3 | 1450 (≈ 501 µg/mL) | 
CCOC(=O)N1CCN(CC(O)Cn2c([N+](=O)[O-])cnc2C)CC1 (racemic) | 3.67 | 22.9 (≈ 7.82 µg/mL) | 160 | 40 | 91.6 (≈ 31.3 µg/mL) | <=12.7
Cc1ncc([N+](=O)[O-])n1CC(O)CN1CCN(c2ccccc2)CC1 (racemic) | > 5 | 22.6 (≈ 7.82 µg/mL) | > 220 | > 27 | 181 (≈ 62.6 µg/mL) | <=12.7
Cc1ncc([N+](=O)[O-])n1CC(O)CSC(=S)N1CCN(c2ncccn2)CC1 (racemic) | 2.04 | 29.6 (≈ 12.5 µg/mL) | 69 | 69 | 29.6 (≈ 12.5 µg/mL) | 12.3
Cc1nc([N+](=O)[O-])cn1CC(O)Cn1c([N+](=O)[O-])cnc1C (racemic) | 4.35 | 50.4 (≈ 15.6 µg/mL) | 86 | 43 | 101 (≈ 31.3 µg/mL) | <=12.7
CCN(C)C(=S)SCC(O)Cn1c([N+](=O)[O-])cnc1C (stereo not given) | 4.15 | 24.6 (≈ 7.82 µg/mL) | 169 | 10 | 393 (≈ 125 µg/mL) | 
Cc1ncc([N+](=O)[O-])n1CC(O)Cn1nccn1 (racemic) | > 5 | 31 (≈ 7.82 µg/mL) | > 161 | > 102 | 49.6 (≈ 12.5 µg/mL) | <=12.7
Cc1ncc([N+](=O)[O-])n1CC(O)CN1CCOCC1 (racemic) [MORINIDAZOLE] | > 5 | 46.3 (≈ 12.5 µg/mL) | > 108 | > 54 | 92.6 (≈ 25 µg/mL) | <=12.7
Cc1ncc([N+](=O)[O-])n1CC(O)CSC(=S)N1CCOCC1 (racemic) | 4.52 | 36.1 (≈ 12.5 µg/mL) | 125 | 31 | 144 (≈ 50.1 µg/mL) | 2.5 - 12.6
Cc1ncc([N+](=O)[O-])n1CC(O)CSC(=S)N1CCCCCC1 (racemic) | 0.411 | 34.9 (≈ 12.5 µg/mL) | 11 | 6 | 69.8 (≈ 25 µg/mL) | 2.5 - 12.6
Cc1nc([N+](=O)[O-])cn1CC(O)CSC(=S)N1CCN(c2cccc(Cl)c2Cl)CC1 (racemic) | 0.724 | 25.5 (≈ 12.5 µg/mL) | 30 | 2 | 510 (≈ 250 µg/mL) | 
Cc1nc([N+](=O)[O-])cn1CC(O)Cn1cncn1 (racemic) | > 5 | 99.2 (≈ 25 µg/mL) | > 50 | > 5 | 992 (≈ 250 µg/mL) | 
Cc1nc([N+](=O)[O-])cn1CC(O)CN1CCN(c2cccc(Cl)c2Cl)CC1 (racemic) | 3.62 | 121 (≈ 50 µg/mL) | 30 | 3 | 1210 (≈ 500 µg/mL) | 
